Our source for the Ratio, IC50 and MIC values is ChEMBL document CHEMBL1955828, “Anti-mycobacterial activities of some cationic and anionic calix[4]arene derivatives” (Bioorg Med Chem, 2012).

The test system of experiment [1] is Mycobacterium tuberculosis. Nature of the experiment: Ratio of MIC for isoniazid to compound MIC isoniazid-resistant Mycobacterium tuberculosis MYC5165 after 6 days by MTT assay. The experiment is classed as functional. (In general: Tetrazolium dyes change colour on reduction, which living cells bring about.)
Experiment [2] concerns Mycobacterium tuberculosis. Nature of the experiment: Antimycobacterial activity against isoniazid-resistant Mycobacterium tuberculosis MYC5165 after 6 days by MTT assay. The experiment is classed as functional, organism-based. Conditions: MYC5165, 144 h. Put shortly:
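Twofold serial compound dilutions in Middlebrook 7H9 broth were inoculated with bacterial suspension in 7H9 (H37Rv, or INH-resistant MYC5165) and incubated 6 days. MTT (1 mg/mL) was then added, followed by 1 more day of incubation, solubilisation buffer, and OD read at 570 nm. MIC was the lowest concentration inhibiting growth relative to untreated bacilli, and IC50 was also determined.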

Experiment [3] in a line: Selectivity ratio of CC50 for human MRC5 cells to MIC for isoniazid-resistant Mycobacterium tuberculosis MYC5165. The experiment is classed as functional.

Converted amounts (≈) assume the structure as drawn.

Usually IC50 stands for the concentration that inhibits the measured activity by half. The low end stands for greater potency in that assay, the high end for weaker potency in that assay. What is called MIC is the lowest concentration found to suppress growth. As for `Cc1ccc(-c2ccc(COc3c4cc(CCNC(=N)N)cc3Cc3cc(CCNC(=N)N)cc(c3O)Cc3cc(CCNC(=N)N)cc(c3OCc3ccc(-c5ccc(C)cn5)nc3)Cc3cc(CCNC(=N)N)cc(c3O)C4)cn2)nc1.O=C(O)C(F)(F)F`, the Ratio in experiment [1] was found to be 15; in experiment [3], 85. The same compound yielded an IC50 in experiment [2] of 100 nM. The same compound had an MIC in experiment [2] of 0.4 µM.
In experiment [2], `NCCc1cc2c(O)c(c1)Cc1cc(CCN)cc(c1O)Cc1cc(CCN)cc(c1O)Cc1cc(CCN)cc(c1O)C2` displayed a concentration for half-maximal inhibition (IC50) of 700 nM and an MIC of 3.2 µM (≈ 1.91 µg/mL).
With `N=C(N)NCCc1cc2c(O)c(c1)Cc1cc(CCNC(=N)N)cc(c1O)Cc1cc(CCNC(=N)N)cc(c1O)Cc1cc(CCNC(=N)N)cc(c1O)C2.O=C(O)C(F)(F)F`, in experiment [1], the Ratio was found to be 15. For the same compound, in experiment [2], the IC50 worked out at 100 nM and the MIC stood at 0.8 µM. Besides, in experiment [3], the Ratio is reported as 256.
`NNC(=O)c1ccncc1` [ISONIAZID] registered an MIC in experiment [2] of 12.5 µM (≈ 1.71 µg/mL). In other words, the double-digit micromolar range.
As for `Cc1csc(-c2nc(COc3c4cc(CCNC(=N)N)cc3Cc3cc(CCNC(=N)N)cc(c3O)Cc3cc(CCNC(=N)N)cc(c3OCc3csc(-c5nc(C)cs5)n3)Cc3cc(CCNC(=N)N)cc(c3O)C4)cs2)n1.O=C(O)C(F)(F)F`, the Ratio in experiment [1] amounted to 125; in experiment [3], 6. This compound also showed a half-maximal inhibitory concentration (IC50) in experiment [2] of under 100 nM. The compound also registered an MIC in experiment [2] of 0.1 µM.
In experiment [2], `Cc1ccc(-c2ccc(COc3c4cc(CCN)cc3Cc3cc(CCN)cc(c3O)Cc3cc(CCN)cc(c3OCc3ccc(-c5ccc(C)cn5)nc3)Cc3cc(CCN)cc(c3O)C4)cn2)nc1` yielded an IC50 of 500 nM and an MIC of 1.6 µM (≈ 1.54 µg/mL).
Consider `O=C(O)c1cn(C2CC2)c2cc(N3CCNCC3)c(F)cc2c1=O` [CIPROFLOXACIN], for which, in experiment [2], 2.5 µM (≈ 0.828 µg/mL) was the least that counted as inhibitory (MIC).
